In ChEMBL document CHEMBL1144909, “Design, synthesis, and biological evaluation of a series of fluoroquinoanthroxazines with contrasting dual mechanisms of action against topoisomerase II and G-quadruplexes” (J Med Chem, 2003):
Calls of active or inactive are those of the source. The rule behind the calls is not given here.

Columns and labels:
[1] = molecular target: T1, DNA polymerase I, thermostable (Thermus aquaticus, UniProt P19821); test: Inhibition of Taq DNA polymerase
MCF7 = test: Cytotoxicity of compound was tested against MCF-7 breast cancer cells; type: functional, cell-based; conditions: Homo sapiens
How it was run: (§1)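 MTT assay. Exponentially growing cells (1–2 × 10^3 per well) seeded day 0; graded compound concentrations added day 1; on day 4, MTT (1 mg/mL in DPBS) added for 4 h at 37 °C. 8226/S (RPMI 8226 myeloma) and doxorubicin-resistant, topoisomerase II-reduced 8226/DOX1V; MCF7 breast cells. Myeloma values are the mean ± SD of four experiments; IC50 in μM.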

[2] = molecular target: T2, DNA topoisomerase II (Homo sapiens) (UniProt P11388+Q02880); test: Inhibition against decatenation activity of DNA topoisomerase II at a concentration of 100 uM; type: protein assay
How it was run: (§2)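 Human topoisomerase II (2 units) was then added for 30 min at 37 °C. Sarkosyl stop; products resolved on 1% agarose with ethidium bromide; decatenated kDNA quantified by densitometry.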

RPMI-8226 [3] = test: Cytotoxicity of compound against 8226/S cells; type: functional, Homo sapiens; how it was run: as §1
RPMI-8226 [4] = test: Cytotoxicity of compound against 8226/DOX1V cells; type: functional, Homo sapiens; how it was run: as §1
[5] = molecular target: T2, DNA topoisomerase II (Homo sapiens); test: Inhibition against decatenation activity of DNA topoisomerase II at a concentration of 3.2 uM; type: protein assay; how it was run: as §2
[6] = Ratio of cytotoxicity of DOX1V/S cells; type: functional
How it was run: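 Ratio of IC50 in 8226/DOX1V (doxorubicin-resistant, reduced topoisomerase II) to IC50 in parental 8226/S. Both IC50s come from a 3-day MTT assay, each the mean of four experiments.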

[7] = molecular target: T1, DNA polymerase I, thermostable; test: Inhibition of Taq DNA polymerase by TRAP assay

T1 sequence (P19821 whole entry): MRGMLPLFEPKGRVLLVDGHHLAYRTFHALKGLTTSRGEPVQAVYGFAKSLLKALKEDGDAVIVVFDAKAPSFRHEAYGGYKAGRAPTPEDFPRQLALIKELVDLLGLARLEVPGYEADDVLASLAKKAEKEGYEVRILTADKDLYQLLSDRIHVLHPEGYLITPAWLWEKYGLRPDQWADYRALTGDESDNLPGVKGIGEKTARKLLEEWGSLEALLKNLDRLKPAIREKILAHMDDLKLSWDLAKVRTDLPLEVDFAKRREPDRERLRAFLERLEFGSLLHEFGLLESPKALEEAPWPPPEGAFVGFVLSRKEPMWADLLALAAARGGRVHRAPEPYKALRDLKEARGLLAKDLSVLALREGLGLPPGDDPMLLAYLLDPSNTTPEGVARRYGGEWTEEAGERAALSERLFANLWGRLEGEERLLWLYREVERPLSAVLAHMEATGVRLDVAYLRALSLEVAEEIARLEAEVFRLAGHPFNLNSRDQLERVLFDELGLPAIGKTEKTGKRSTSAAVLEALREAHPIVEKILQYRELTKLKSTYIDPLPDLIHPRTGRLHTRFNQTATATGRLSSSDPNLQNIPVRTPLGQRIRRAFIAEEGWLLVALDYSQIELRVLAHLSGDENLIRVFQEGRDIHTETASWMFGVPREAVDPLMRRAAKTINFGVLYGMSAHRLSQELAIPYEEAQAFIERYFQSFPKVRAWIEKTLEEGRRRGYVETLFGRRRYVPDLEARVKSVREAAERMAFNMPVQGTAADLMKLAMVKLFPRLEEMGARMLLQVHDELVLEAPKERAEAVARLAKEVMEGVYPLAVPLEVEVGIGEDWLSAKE

SMILES | IC50 [1] | IC50 (MCF7) | inhibition [2] | Average (RPMI-8226 [3]) | Average (RPMI-8226 [4]) | inhibition [5] | Ratio [6] | IC50 [7]
N[C@@H]1CCN(c2c(F)cc3c(=O)c(C(=O)O)cn4c3c2Oc2cc3c(ccc5ccccc53)cc2-4)C1 | 2.4 µM | 4.3 µM | inactive | 5.46 µM | >10 µM | – | – | –
N[C@H]1CCN(c2c(F)cc3c(=O)c(C(=O)O)cn4c3c2Oc2cc3c(ccc5ccccc53)cc2-4)C1 | 5.7 µM | 14.2 µM | inactive | >10 µM | >10 µM | – | – | –
N[C@H]1CCN(c2c(F)cc3c(=O)c(C(=O)O)cn4c3c2Oc2ccccc2-4)C1 | – | – | – | – | – | 50% | – | –
COc1cccc2c1C(=O)c1c(O)c3c(c(O)c1C2=O)C[C@@](O)(C(=O)CO)C[C@@H]3O[C@H]1C[C@H](N)[C@H](O)[C@H](C)O1 [DOXORUBICIN] | – | – | – | 0.037 µM | 0.32 µM | – | 8.65 | –
N[C@@H]1CCN(c2c(F)cc3c(=O)c(C(=O)O)cn4c3c2Oc2c-4ccc3c2ccc2ccccc23)C1 | 0.06 µM | 0.46 µM | inactive | 0.324 µM | 0.501 µM | – | 1.55 | 5.6 µM
N[C@H]1CCN(c2c(F)cc3c(=O)c(C(=O)O)cn4c3c2Oc2c-4ccc3c2ccc2ccccc23)C1 | 0.67 µM | 1.1 µM | inactive | 0.69 µM | 2.775 µM | – | 4.02 | 21 µM
